From ChEMBL document CHEMBL1629582, “Novel nucleotide human immunodeficiency virus reverse transcriptase inhibitor GS-9148 with a low nephrotoxic potential: characterization of renal transport and accumulation” (Antimicrob Agents Chemother, 2009)

Assays:
[1] = Drug uptake in human kidney cortex at 5 uM by liquid scintillation counting in presence of 500 uM of probenecid; type: ADME, tissue-based
[2] = Cytotoxicity against CHO cells after 120 hrs by Cell-Titer Glo assay; type: cell-based, Cricetulus griseus; conditions: chinese hamster
Outline: (§1)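 CHO cells carrying hOAT1 or empty vector were seeded in parallel at 3 × 10³/well. After 24 h, serial drug dilutions were added in triplicate and incubated 120 h. Viability was read by luminescence relative to untreated wells. CC50 was taken by nonlinear regression from two independent experiments, mean ± SD.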

[3] = biological target: T1, Solute carrier family 22 member 6 (Homo sapiens, UniProt Q4U2R8); assay: Activity of human OAT1 transfected in CHO cells measured per 10^6 cells; type: cell-based
T1 sequence (Q4U2R8 whole entry): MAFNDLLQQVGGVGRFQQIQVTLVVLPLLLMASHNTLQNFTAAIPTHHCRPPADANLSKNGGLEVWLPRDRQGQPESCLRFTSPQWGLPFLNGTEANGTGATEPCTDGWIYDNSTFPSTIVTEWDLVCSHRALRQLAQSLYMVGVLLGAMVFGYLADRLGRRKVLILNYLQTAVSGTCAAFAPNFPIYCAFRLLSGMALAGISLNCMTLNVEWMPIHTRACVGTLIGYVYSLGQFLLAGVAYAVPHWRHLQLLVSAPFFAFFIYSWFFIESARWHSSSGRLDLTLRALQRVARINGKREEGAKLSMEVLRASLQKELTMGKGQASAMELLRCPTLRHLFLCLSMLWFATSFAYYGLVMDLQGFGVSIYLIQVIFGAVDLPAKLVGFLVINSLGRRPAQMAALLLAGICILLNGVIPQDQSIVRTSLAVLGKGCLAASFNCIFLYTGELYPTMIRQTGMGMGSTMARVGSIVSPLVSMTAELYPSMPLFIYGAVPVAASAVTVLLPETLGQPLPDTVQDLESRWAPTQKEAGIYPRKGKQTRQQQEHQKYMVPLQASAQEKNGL
Outline: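 Radiolabelled substrate at various concentrations incubated 20 min at 37°C with CHO cells stably expressing hOAT1 in Waymouth buffer (pH 7.2). Cells washed in ice-cold PBS, lysed in 0.3% Triton X-100, uptake read by scintillation counting. Km and Vmax fitted by Michaelis-Menten. Two independent experiments in duplicate, mean ± SD.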

OAT1 = assay: Cytotoxicity against CHO cells expressing hOAT1 after 120 hrs by Cell-Titer Glo assay; type: ADME, cell-based, Cricetulus griseus; conditions: chinese hamster; outline: as §1
[4] = Cellular uptake in BHK21 cells expressing hOAT3 at 10 uM by liquid scintillation counting relative to control; type: ADME, cell-based, Mesocricetus auratus; conditions: hamster, bhk-21, 10 µM
Outline: (§2)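 Radiolabeled nucleotide at 10 μM was incubated at 37°C in Waymouth buffer pH 7.2 with transporter-expressing cells (CHO-hOAT1 or BHK-hOAT3) and matching empty-vector control cells, with or without 500 μM probenecid. Uptake was sampled at several time points, with longer times for hOAT3. Washed cells were lysed in Triton X-100 and counted by scintillation. Two independent experiments in duplicate, mean ± SD; two-tailed paired t test.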

[5] = Cellular uptake in human HEK293T cells expressing MRP4 efflux transporter at 5 uM by liquid scintillation counting in presence of 30 uM efflux inhibitor MK-571 relative to control; conditions: hek-293t
[6] = AUC (0 to 24 hrs) in dog at 3 mg/kg, po; type: ADME, organism-based, Canis lupus familiaris; parameters: time < 24 hr, dose 3 mg/kg, route oral; conditions: plasma
[7] = Cellular uptake in human HEK293T cells expressing MRP4 efflux transporter at 5 uM by liquid scintillation counting relative to control; conditions: hek-293t
CHO [8] = assay: Cellular uptake in CHO cells expressing hOAT1 at 10 uM by liquid scintillation counting in presence of 500 uM of probenecid relative to control; type: ADME, cell-based, Cricetulus griseus; conditions: chinese hamster; outline: as §2
[9] = Percent of urinary material present as GS-9148 in dog urine at 3 mg/kg, po
[10] = Cellular uptake in BHK21 cells expressing hOAT3 at 10 uM by liquid scintillation counting in presence of 500 uM of probenecid relative to control; type: ADME, cell-based, Mesocricetus auratus; conditions: hamster, bhk-21, 10 µM; outline: as §2
[11] = Cellular uptake in human HEK293T cells expressing MRP4 efflux transporter assessed as accumulation of GS-9148 metabolite at 5 uM by liquid scintillation counting relative to control; type: ADME, cell-based; conditions: hek-293t
[12] = Renal clearance in dog urine at 3 mg/kg, po; type: ADME, organism-based, Canis lupus familiaris; parameters: dose 3 mg/kg, route oral; conditions: read-out: CL_renal (converted)
Outline: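 Fasted dogs were given 3.0 mg/kg [14C]prodrug (10 μCi/kg) in 50 mM citrate pH 2.2 by oral gavage. Urine was collected on dry ice over 0–8 and 8–24 h and counted by scintillation. Parent nucleotide in pooled 0–24 h urine was measured by radio-HPLC on a C18 column with an ammonium formate/acetonitrile gradient. Renal clearance = 24-h urinary amount / 24-h plasma exposure / body weight; three dogs.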

CHO [13] = assay: Cellular uptake in CHO cells expressing hOAT1 at 10 uM by liquid scintillation counting relative to control; type: ADME, cell-based, Cricetulus griseus; conditions: chinese hamster; outline: as §2
[14] = Drug level in dog kidney at 3 mg/kg, po after 24 hrs by liquid scintillation counting; type: ADME, organism-based, Canis lupus familiaris; parameters: dose 3 mg/kg, route oral; conditions: in vivo
Outline: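 Three fasted dogs were given 3.0 mg/kg [14C]prodrug (10 μCi/kg) orally in 50 mM citrate pH 2.2. Kidneys were excised at 24 h, rinsed, blotted and weighed, then combusted and counted by scintillation. Values are μg equivalents per gram tissue, mean ± SD of three dogs.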

OAT1 (SLC22A6) = biological target: T2, OAT1 (SLC22A6) (Homo sapiens, UniProt Q4U2R8); assay: (§3) Activity of human OAT1 transfected in CHO cells; type: cell-based
T2 sequence (Q4U2R8 whole entry): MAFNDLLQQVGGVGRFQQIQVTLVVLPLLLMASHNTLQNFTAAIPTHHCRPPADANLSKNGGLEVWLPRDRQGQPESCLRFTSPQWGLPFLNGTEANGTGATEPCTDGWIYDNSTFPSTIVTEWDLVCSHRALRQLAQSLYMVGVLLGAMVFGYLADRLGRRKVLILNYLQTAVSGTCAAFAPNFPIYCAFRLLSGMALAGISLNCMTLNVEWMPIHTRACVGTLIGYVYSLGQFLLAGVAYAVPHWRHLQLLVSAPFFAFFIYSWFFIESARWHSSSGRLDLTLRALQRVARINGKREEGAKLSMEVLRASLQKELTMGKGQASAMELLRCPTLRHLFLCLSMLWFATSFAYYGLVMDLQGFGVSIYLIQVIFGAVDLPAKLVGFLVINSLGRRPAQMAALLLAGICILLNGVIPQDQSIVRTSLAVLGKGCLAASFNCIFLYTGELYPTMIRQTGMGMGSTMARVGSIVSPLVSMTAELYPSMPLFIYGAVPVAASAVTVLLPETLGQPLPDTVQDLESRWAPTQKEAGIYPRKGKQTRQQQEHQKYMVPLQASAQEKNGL
Outline: (§4)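 CHO cells stably transfected with human OAT1, with empty-vector CHO cells run in parallel, seeded 48 h ahead. Radiolabeled substrate was given at a range of concentrations for 20 min at 37°C in Waymouth buffer pH 7.2. Cells were washed in ice-cold PBS, lysed in Triton X-100 and counted by scintillation. Km and Vmax came from Michaelis-Menten fitting; two independent experiments in duplicate, mean ± SD.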

[15] = substrate: Nc1ncnc2c1ncn2[C@@H]1O[C@H](OCP(=O)(O)O)C=C1F; assay: as §3; type: cell-based; outline: as §4
[16] = substrate: Nc1ncnc2c1ncn2[C@@H]1O[C@H](OCP(=O)(O)O)C=C1F; assay: (§5) Activity of human OAT3 transfected in BHK-21 cells; type: cell-based
Outline: (§6)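 BHK-21 cells stably transfected with human OAT3 (the clone with highest probenecid-sensitive uptake), with empty-vector BHK cells in parallel, seeded on fibronectin 24 h ahead. Radiolabeled substrate was given at a range of concentrations for 120 min at 37°C in Waymouth buffer pH 7.2. Lysates were counted by scintillation. Km and Vmax came from Michaelis-Menten fitting; two independent experiments in duplicate.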

[17] = substrate: C[C@H](Cn1cnc2c(N)ncnc21)OCP(=O)(O)O; assay: as §5; type: cell-based; outline: as §6
[18] = substrate: Nc1ncnc2c1ncn2CCOCP(=O)(O)O; assay: as §5; type: cell-based; outline: as §6

Nc1ncnc2c1ncn2CCOCP(=O)(O)O [ADEFOVIR]
Drug uptake [1]: Active
CC50 at 120 h [2]: ≥ 2000 µM
Vmax [3]: 46 pmol/min

Nc1ccn(C[C@@H](CO)OCP(=O)(O)O)c(=O)n1.O.O [CIDOFOVIR]
CC50 at 120 h [2]: 520 µM
CC50 at 120 h (OAT1): 3 µM
Vmax [3]: 103 pmol/min

Nc1ncnc2c1ncn2[C@@H]1O[C@H](OCP(=O)(O)O)C=C1F [GS-9148]
Drug uptake [4]: Active
Drug uptake [5]: Active
AUC(0-t) at 24 h [6]: 4.9 µM·h
Drug uptake [7]: Not Active
Drug uptake (CHO [8]): Not Active
percent of urinary material as GS-9148 [9]: 84%
Drug uptake [10]: Not Active
Drug uptake [11]: Active
CC50 at 120 h (OAT1): 435 µM
CL renal [12]: 7.83 mL/min/kg
Drug uptake (CHO [13]): Active
Drug uptake [14]: 2.49 µg/g

C[C@H](Cn1cnc2c(N)ncnc21)OCP(=O)(O)O [TENOFOVIR ANHYDROUS]
Km (OAT1 (SLC22A6)): 33.8 µM
Vmax [3]: 110 pmol/min

B1: Solute carrier family 22 member 6 (Homo sapiens) (protein)
chain: MAFNDLLQQVGGVGRFQQIQVTLVVLPLLLMASHNTLQNFTAAIPTHHCRPPADANLSKNGGLEVWLPRDRQGQPESCLRFTSPQWGLPFLNGTEANGTGATEPCTDGWIYDNSTFPSTIVTEWDLVCSHRALRQLAQSLYMVGVLLGAMVFGYLADRLGRRKVLILNYLQTAVSGTCAAFAPNFPIYCAFRLLSGMALAGISLNCMTLNVEWMPIHTRACVGTLIGYVYSLGQFLLAGVAYAVPHWRHLQLLVSAPFFAFFIYSWFFIESARWHSSSGRLDLTLRALQRVARINGKREEGAKLSMEVLRASLQKELTMGKGQASAMELLRCPTLRHLFLCLSMLWFATSFAYYGLVMDLQGFGVSIYLIQVIFGAVDLPAKLVGFLVINSLGRRPAQMAALLLAGICILLNGVIPQDQSIVRTSLAVLGKGCLAASFNCIFLYTGELYPTMIRQTGMGMGSTMARVGSIVSPLVSMTAELYPSMPLFIYGAVPVAASAVTVLLPETLGQPLPDTVQDLESRWAPTQKEAGIYPRKGKQTRQQQEHQKYMVPLQASAQEKNGL
Km [15]: 259 µM
Vmax [15]: 7.8e-06 µmol/min

B2: Organic anion transporter 3 (Homo sapiens) (protein)
chain: MTFSEILDRVGSMGHFQFLHVAILGLPILNMANHNLLQIFTAATPVHHCRPPHNASTGPWVLPMGPNGKPERCLRFVHPPNASLPNDTQRAMEPCLDGWVYNSTKDSIVTEWDLVCNSNKLKEMAQSIFMAGILIGGLVLGDLSDRFGRRPILTCSYLLLAASGSGAAFSPTFPIYMVFRFLCGFGISGITLSTVILNVEWVPTRMRAIMSTALGYCYTFGQFILPGLAYAIPQWRWLQLTVSIPFFVFFLSSWWTPESIRWLVLSGKSSKALKILRRVAVFNGKKEEGERLSLEELKLNLQKEISLAKAKYTASDLFRIPMLRRMTFCLSLAWFATGFAYYSLAMGVEEFGVNLYILQIIFGGVDVPAKFITILSLSYLGRHTTQAAALLLAGGAILALTFVPLDLQTVRTVLAVFGKGCLSSSFSCLFLYTSELYPTVIRQTGMGVSNLWTRVGSMVSPLVKITGEVQPFIPNIIYGITALLGGSAALFLPETLNQPLPETIEDLENWSLRAKKPKQEPEVEKASQRIPLQPHGPGLGSS
Km [16]: 1220 µM
Vmax [16]: 1.95e-05 µmol/min
Km [17]: 770 µM
Vmax [17]: 2.87e-05 µmol/min
Km [18]: 1220 µM
Vmax [18]: 0.000131 µmol/min
